Published values pooled from the literature.
Compare with care: the assays were run in different laboratories.
Target: Serine/threonine-protein kinase Sgk1 (SGK1, Homo sapiens, UniProt O00141)
One construct used (O00141 1-431): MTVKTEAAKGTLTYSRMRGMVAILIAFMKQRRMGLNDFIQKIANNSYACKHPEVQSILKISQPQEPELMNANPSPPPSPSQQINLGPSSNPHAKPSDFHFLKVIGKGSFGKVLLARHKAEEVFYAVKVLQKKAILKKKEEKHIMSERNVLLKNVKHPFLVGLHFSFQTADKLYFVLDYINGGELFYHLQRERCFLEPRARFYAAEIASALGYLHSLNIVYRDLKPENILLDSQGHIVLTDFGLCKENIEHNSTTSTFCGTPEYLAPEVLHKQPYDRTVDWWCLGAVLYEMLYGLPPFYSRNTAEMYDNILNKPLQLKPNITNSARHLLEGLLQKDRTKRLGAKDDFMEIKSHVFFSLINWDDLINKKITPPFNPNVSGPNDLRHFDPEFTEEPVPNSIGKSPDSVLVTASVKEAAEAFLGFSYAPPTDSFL

CN(C)c1ncc(F)c(-c2cnn3ncccc23)n1
remaining binding (binding; 1 µM): 79%

CCCCN(CCCC)C(=O)CN1C[C@@H](c2cc(OC)c3c(c2)OCO3)[C@H](C(=O)O)[C@H]1CC(C)(C)CCC
remaining binding (cell-free assay, competition with immobilised ligand; 1 µM): 77.6%

COc1cnc(Nc2cccc(S(N)(=O)=O)c2)nc1N1CCN(c2ccccc2)C(=O)C1
remaining binding (binding, competition with immobilised ligand; 1 µM): 94%

O=C(NCCCN1CCOCC1)c1ccc(Nc2nccc(-c3cc4ccccc4s3)n2)cc1
remaining binding (binding, competition with immobilised ligand; 1 µM): 8%

C=CC(=O)N1CCC(C(=O)NCC(=O)N2CCN(c3nc(-c4cnc(N)nc4C(F)F)nc(N4CCOCC4)n3)CC2)CC1
remaining binding (binding, competition with immobilised ligand; 1 µM): 85%

COc1cnc(Nc2cccc(S(N)(=O)=O)c2)nc1N1CCN(c2ccccc2)CC1
remaining binding (binding, competition with immobilised ligand; 1 µM): 76%

N[C@@H]1CCN(c2nccc(-c3cnn4ncccc34)n2)C1
remaining binding (binding; 1 µM): 100%

O=C(c1ccc(Nc2ncc(Cl)c(-c3cc4ccccc4s3)n2)cc1)N1CCC(N2CCCC2)CC1
remaining binding (binding, competition with immobilised ligand; 1 µM): 0.1%

O=C(NCC1CCOCC1)c1n[nH]cc1NC(=O)c1c(F)cccc1F
remaining binding (binding, competition with immobilised ligand; 1 µM): 89%

Cc1nc(Cc2cccc(C(F)(F)F)c2)sc1-c1ccc(C(N)=O)nc1
remaining binding (cell-free assay, competition with immobilised ligand; 1 µM): 100%

Cc1cnc(Nc2ccc(C(=O)N3CCC(N4CCCC4)CC3)cc2)nc1-c1cc2ccccc2s1
remaining binding (binding, competition with immobilised ligand; 1 µM): 0.2%

O=C(N[C@H]1CCCCC/C=C\C2C[C@@]2(C(=O)O)NC(=O)[C@@H]2C[C@@H](Oc3ccncc3)CN2C1=O)OC1CCCC1 (stereo partly shown)
remaining binding (binding, competition with immobilised ligand; 1 µM): 100%

Cc1cnn2ncc(-c3ccnc(N(C)C)n3)c2c1
remaining binding (binding; 1 µM): 73%

Cc1cc(NC(=O)c2cccc(S(F)(F)(F)(F)F)c2)cc(-n2ccn3nc(-c4cccnc4)cc23)c1
remaining binding (cell-free assay, competition with immobilised ligand; 1 µM): 81.3%

c1cnn2ncc(-c3ccnc(N4CCC45COC5)n3)c2c1
remaining binding (binding; 1 µM): 55%

C[C@@H](c1ccc(-n2cnc3c(N)ncnc32)cc1)N1CCc2nn(C)c(Cc3ccccc3)c2C1=O
remaining binding (binding, competition with immobilised ligand; 0.1 µM): 61%

CN(C)c1nccc(-c2cnc3ncccn23)n1
remaining binding (binding; 1 µM): 79%

O=C1NC(c2ccccn2)Sc2ccccc21 (stereo not shown)
remaining binding (cell-free assay, competition with immobilised ligand; 1 µM): 87%

C[C@@H]1CCN(c2nccc(-c3cnn4ncccc34)n2)C1
remaining binding (binding; 1 µM): 58%

CC(=O)N1CCC(c2ccc(C(=O)NC3=NCCN3)cc2C(F)(F)F)CC1
remaining binding (cell-free assay, competition with immobilised ligand; 1 µM): 100%

CN(C)c1nccc(-c2cnn3ncccc23)n1
remaining binding (binding; 1 µM): 69%

c1cncc(-c2cccc(Nc3nccc(NC4CCCCC4)n3)c2)c1
remaining binding (binding, competition with immobilised ligand; 10 µM): 92%
